Legend:
[1] = molecular target: rM1M2_HuR (first two RRM domains of human HuR) / 5'-DY681-labeled AU-rich RNA probe (Homo sapiens, UniProt Q15717); assay: RNA Electrophoretic Mobility Shift Assay; format: binding
Summary of the method: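 Human HuR RRM1-2 (rM1M2) was expressed in E. coli BL21. Protein (3.7 nM) was incubated 20 min with 1 nM 5′-DY681-labelled 26-nt AU-rich RNA and DMSO or test compound (15 µM screen; 0.01–25 µM dose–response). Samples ran on 4% native polyacrylamide at 80 V, 1.5 h, and were scanned for DY681. IC50 came from titration curves of band quantification.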

[2] = molecular target: His-tagged rM1M2 HuR protein / 5'-Bi-TNF ARE probe (Homo sapiens, UniProt Q15717); assay: Homogeneous Time-Resolved Fluorescence; format: binding
Summary of the method: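 His-tagged HuR M1M2 (20 nM) incubated with a biotinylated 26-nt TNF ARE RNA probe (50 nM), donor/acceptor beads and test compound (0.01–100 µM); DMSO control; protein hook point determined beforehand. HTRF signal was normalised to DMSO and fitted by nonlinear regression with a one-site model to give IC50. Mean ± s.d. of three independent experiments.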

[3] = Kinetic solubility by LC-MS in PBS with DMSO; format: physicochemical; details: 20% DMSO
[4] = system: RAW264.7 murine macrophages; assay: OZblue cell viability assay; format: cell-based; details: Mus musculus, RAW264.7, 48 h, read-out: IC50 cell viability
Summary of the method: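 RAW264.7 murine macrophages exposed for 48 h to test compound at 1 to 50 µM. Viability was read with the OZblue reagent and IC50 taken from the concentration–response. Mean ± s.d. of three independent experiments.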

RAW 264.7 cells [5] = assay: Cell cycle analysis, propidium iodide FACS; format: cell-based, murine; details: 2 / TM7n and 5 / TM11 at 10 µM and 20 µM, respectively, 48 h
Summary of the method: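 RAW 264.7 cells seeded at 250.000 cells/mL and exposed to test compound for 48 h, then fixed in 70% ethanol and stained with propidium iodide for flow cytometry. Controls were serum-free starvation for 24 h (G0/G1 block) and nocodazole for 2 h (G2/M block). Mean ± s.d. of three independent experiments.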

RAW 264.7 cells [6] = assay: Real-time cell proliferation by Incucyte; format: cell-based, murine; details: RAW 264.7, 72 h
Summary of the method: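 Growth curves were recorded by live-cell IncuCyte imaging of RAW 264.7 cells treated with test compounds over 72 h, and analysed in IncuCyte. Mean ± s.d. of three independent experiments.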

RAW 264.7 cells [7] = assay: Apoptosis: caspase 3 cleavage; format: cell-based, murine; details: RAW 264.7, 48 h, 15 µM (western blot, Annexin V)
Summary of the method: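 RAW 264.7 cells seeded at 50,000 cells/mL and co-treated 48 h with test compound plus CellEvent caspase-3/7 reagent, imaged every 4 h by IncuCyte. For the western blot and Annexin V: 48 h with 15 µM test compound or DMSO. Controls were staurosporin 1 µM ± QVD 10 µM for 4 h. Blots probed for caspase 3, PARP and β-actin. Annexin V-FITC/PI staining was read by flow cytometry as fold change vs DMSO.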

[8] = system: LPS-stimulated RAW264.7 cells; assay: qRT-PCR of LPS-induced genes; format: cell-based, murine; details: co-treatment LPS 1 µg/mL and TM 10 µM, 6 h
[9] = system: LPS-stimulated RAW264.7 cells; assay: Cxcl10 secretion by ELISA; format: cell-based, murine; details: co-treatment LPS 1 µg/mL and TM 10 µM, 6 h
Summary of the method: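 RAW264.7 seeded at 200.000 cells/mL and given LPS 1 µg/mL. Test compound (10 µM) or DMSO was either co-added for 6 h, or added after 2 h of LPS for a further 4 h. Supernatant was diluted 1:2 for mouse CXCL10 sandwich ELISA (TMB, 605 nm). pg/mL was normalised to crystal violet cell counts and expressed as % of LPS + DMSO; mean ± s.d., three independent experiments.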

Sequence of rM1M2_HuR (first two RRM domains of human HuR) / 5'-DY681-labeled AU-rich RNA probe (Q15717 20-186 limits assumed): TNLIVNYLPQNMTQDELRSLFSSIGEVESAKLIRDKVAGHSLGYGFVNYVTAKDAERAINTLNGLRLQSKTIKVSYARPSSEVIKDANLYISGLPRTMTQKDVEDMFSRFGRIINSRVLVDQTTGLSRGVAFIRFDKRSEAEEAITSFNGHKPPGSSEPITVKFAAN
Sequence of His-tagged rM1M2 HuR protein / 5'-Bi-TNF ARE probe (Q15717 20-186 limits assumed): as above

SMILES	IC50 [1]	inhibitory effect on HuR-RNA complex formation (REMSA screen) ([1]; TMs at 15 µM, 3.7 nM rM1M2_HuR, 1 nM RNA probe)	IC50 [2]	solubility relative to 2 / TM7n or 1 / TM6a [3]	IC50 [4]	cell cycle distribution (RAW 264.7 cells [5])	proliferation rate (real-time growth) (RAW 264.7 cells [6])	activation of apoptosis (caspase 3, PARP cleavage, Annexin V) (RAW 264.7 cells [7])	expression of LPS-induced readout genes (Cxcl10, Fas, Nos2, Il1β) [8]	Cxcl10 level in supernatant [9]
O=C1C=Cc2c(c(-c3ccco3)cn2S(=O)(=O)c2ccccc2)C1=O [5 / TM11, 3-(furan-2-yl)-1-(phenylsulfonyl)-1 H-indole-4,5-dione]	770 nM	greatest inhibitory effect	680 nM	ten times more soluble	15 µM	accumulation of the cells in the S and G2/M phases	dose-dependent decrease in proliferation rate	did not observe the activation of the apoptotic machinery	ability to counteract the effect of LPS stimulation	downregulation of its level
Cc1occ2c1C(=O)c1c(O)ccc(O)c1C2 [MS-444, reference compound]	–	–	–	–	–	–	–	absence of apoptotic effect	–	–
